We go through 14 compounds from PubChem BioAssay.

Test [1] in a line: inhibitors of TNFa-induced NFkB p65 translocation, primary screen, imaging, HUVEC, MLSMR starter and 10KST1 sets (AID 438;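 active = inhibition above 20% together with a positive visual image hit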;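 also: compound added about 3h40 before a 20 min TNFalpha stimulation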;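 as to inhibition: signal is the nuclear over cytoplasmic p65 intensity ratio per well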). The conditions noted are these: HUVEC TNFa-induced p65 nuclear translocation; cell count: measured here: nuclei count (cytotoxicity indicator), at 2.08 µM; inhibition: at 2 µM, stronger effect = higher value, 0% TNFa-plus-vehicle, 100% no-TNFa wells.
A short description of test [2]: reduction of polyQ htt aggregates in cells – imaging, exon1htt(103Q)mCFP cells, high-content imaging, primary screen (AID 483;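 active = visual image review flags a hit and inhibition of aggregation exceeds 20%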;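 also: compound exposure lasted 3 days before fixation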;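 as to nuclei count: percent of the per-plate median nuclei count of sample wells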). The conditions noted are these: exon1htt(103Q)mCFP cell line, aggregate imaging, at 2 µM; inhibition of aggregation: stronger effect = higher value; nuclei count: measured here: cell count, toxicity.
Test [3] in a line: endothelial E-selectin expression blockers – imaging, HUVEC, immunofluorescence, MLSMR starter and 10KST1 sets, primary screen (AID 487;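 active = visually confirmed hit in the image check and inhibition above 20%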;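 as to inhibition: signal is fraction of cell area covered by stained E-selectin grains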;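 as to nuclei count: 100% = median nuclei count of all wells on the same plate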). The following applies: HUVEC TNFalpha-induced E-selectin immunofluorescence imaging, at 2 µM; inhibition: stronger effect = higher value; nuclei count: measured here: cell number, toxicity.
Test [4] has as its target Voltage-gated potassium channel subunit beta-2 (Rattus norvegicus) (UniProt P62483). Put plainly: inhibitors of rat Kvbeta2 reductase activity – biochemical, NADPH fluorescence, primary screen (AID 622;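 active = fluorescence slope higher than the sample average by over 3 SD, cut at about -0.22 in these data, passing the limit was not always enough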;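 also: slope of raw intensity against log time taken from 70 to 1610 s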). The conditions noted are these: recombinant KvBeta, 4-cyanobenzaldehyde reduction, at 10 µM, stronger effect = higher value.
Test [5] has the same target. Kind of test: enhancers of rat Kvbeta2 NADPH turnover – biochemical, NADPH fluorescence, primary screen (AID 623;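 active = NADPH fluorescence slope more negative than the mean of all samples by about 3 SD, 99.7% confidence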;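 also: fluorescence intensity change per second fitted from 20 to 320 s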). The conditions noted are these: Recombinant KvBeta, NADPH fluorescence decrease slope, 10 min; at 10 µM; stronger effect = lower value.
The target in test [6] is Muscarinic acetylcholine receptor M4 (Homo sapiens) (UniProt P08173). Kind of test: M4-linked GIRK flux change, two-sided – cell-based, HEK293 M4/GIRK, thallium flux, BTC-AM, M4 allosteric agonist project, primary screen (AID 625;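 active = fluorescence slope after compound addition differing from the mean of all tested samples at 99.7% confidence, mostly higher but some lower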;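 also: thallium influx through GIRK channels coupled to M4 in HEK293 cells with BTC-AM dye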). The conditions noted are these: at 10 µM, actives lie on both sides. An outline of the steps: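 Material: HEK293 cells with M4 receptor and GIRK channels; Times: cells overnight at 37 °C, BTC-AM loading 1 h, reads 2 min total; Technique: kinetic BTC-AM fluorescence sampled at 1 Hz, 10 s pre-addition baseline; Read-out basis: slope over 15–24 s of trace normalized to starting intensity; Controls: carbachol positive, DMSO negative.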

Test [7] can be described thus: blockers of RIG-like receptor reporter activation – cell-based, Sendai virus stimulus, luciferase, 10K MLSCN set, TLR/RLR signaling modifier project, primary screen (AID 602276).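 Also: firefly luciferase from ISG56 promoter only with Renilla not read in this screen; 0% = Sendai virus plus DMSO and 100% = medium plus DMSO without virus.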 The following applies: HEK293 RL24 IRF3 luciferase reporter, at 10 µM, stronger effect = higher value. On the technique in general: In a reporter assay the amount or activity of a reporter protein is the signal.

Test [8] is described as follows: TLR3 IRF3 reporter activation blockers – cell-based, poly I:C stimulus, luciferase, 10K MLSCN set, primary screen (AID 602277;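 active = inhibition of the reporter signal at or above 50%; inactive = inhibition below 50%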). The following applies: HEK293-TLR3 RL24 IRF3 luciferase reporter, at 10 µM, stronger effect = higher value.

Active and inactive are the calls of the source.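 The calls were made as follows, unless noted: active = inhibition at or above 50% at 10 µM; inactive = inhibition below 50%.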

Usually inhibition stands for the drop in the measured response relative to a control, in per cent.

Voltage-gated potassium channel subunit beta-2 (Rattus norvegicus), sequence (P62483 whole entry, looked up): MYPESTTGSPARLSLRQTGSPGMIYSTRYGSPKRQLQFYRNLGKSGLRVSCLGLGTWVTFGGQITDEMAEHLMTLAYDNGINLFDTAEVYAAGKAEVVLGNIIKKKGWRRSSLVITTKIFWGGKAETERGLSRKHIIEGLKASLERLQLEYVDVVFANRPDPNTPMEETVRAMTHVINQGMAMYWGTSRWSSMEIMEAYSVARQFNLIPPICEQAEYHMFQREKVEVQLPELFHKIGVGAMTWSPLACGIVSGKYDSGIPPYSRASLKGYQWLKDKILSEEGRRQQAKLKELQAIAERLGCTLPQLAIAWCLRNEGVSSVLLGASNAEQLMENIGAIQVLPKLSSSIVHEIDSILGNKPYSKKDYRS
Muscarinic acetylcholine receptor M4 (Homo sapiens), sequence (P08173 whole entry, looked up): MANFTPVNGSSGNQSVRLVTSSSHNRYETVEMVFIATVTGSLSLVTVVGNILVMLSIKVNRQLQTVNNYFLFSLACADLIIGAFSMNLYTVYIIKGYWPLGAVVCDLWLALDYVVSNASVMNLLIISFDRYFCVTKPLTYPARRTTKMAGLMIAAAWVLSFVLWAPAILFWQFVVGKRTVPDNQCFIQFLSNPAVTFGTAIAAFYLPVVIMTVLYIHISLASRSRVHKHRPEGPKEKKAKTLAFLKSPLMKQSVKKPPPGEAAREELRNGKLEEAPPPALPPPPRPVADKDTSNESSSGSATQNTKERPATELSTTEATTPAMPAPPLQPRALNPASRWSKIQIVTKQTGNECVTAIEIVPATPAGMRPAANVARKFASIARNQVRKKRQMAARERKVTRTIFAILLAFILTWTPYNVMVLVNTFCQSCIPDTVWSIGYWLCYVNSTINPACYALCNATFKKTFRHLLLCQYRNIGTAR

For the compound `COCCn1c(SCC(=O)c2ccccc2)nc2c(c1=O)SC(C)C2` (centres undefined), the cell count in test [1] was determined as 232. For the same compound, the inhibition in test [1] is 7.3% (inactive); in test [3], -17.9% (inactive); in test [7], 1.47% (inactive); in test [8], 7.51% (inactive). The inhibition of aggregation in test [2] was -6.9% (inactive). The nuclei count in test [2] came to 101%; in test [3] it was 99.1%. For the same compound, the fluorescence slope in test [4] was -0.45 (inactive); in test [6], 0.00738 (inactive). The NADPH fluorescence slope in test [5] was -0.000101 (inactive).

Take `CCn1cc(C(=O)NCCN(C)CCc2ccccc2)c(=O)c2cc(S(=O)(=O)N(C)C)ccc21`: the cell count in test [1] came out at 543. In addition, the inhibition in test [1] is -20.4% (inactive); in test [3], -10.5% (inactive); in test [7], 14% (inactive); in test [8], 18.4% (inactive). Besides, in test [2], the inhibition of aggregation was -8.6% (inactive). Further, the nuclei count in test [2] came to 118%; in test [3], 110%. Also, the fluorescence slope in test [4] is -0.494 (inactive); in test [6], 0.00668 (inactive). Besides, the NADPH fluorescence slope in test [5] was 0.0002 (inactive).

As for `COC(=O)c1onc(C(=O)c2ccccc2)c1C(=O)OC`, the cell count in test [1] is 405. Also, the inhibition in test [1] is 2.7% (inactive); in test [3], -67.9% (inactive); in test [7], 16.3% (inactive); in test [8] it was 12.9% (inactive). Moreover, in test [2], the inhibition of aggregation is -4.5% (inactive). Further, the nuclei count in test [2] came out at 103%; in test [3] it was 114%. Further, the fluorescence slope in test [4] is -0.568 (inactive); in test [6], 0.00647 (inactive). Besides, the NADPH fluorescence slope in test [5] was -4.3e-05 (inactive).

For `CN(CC(=O)N1CCN(c2ccc(F)cc2)CC1)S(=O)(=O)c1ccc(F)cc1`, the cell count in test [1] came out at 389. Also, the inhibition in test [1] was -5.2% (inactive); in test [3], -100% (inactive); in test [7], 11.3% (inactive); in test [8], -4.19% (inactive). Further, the inhibition of aggregation in test [2] is -9.8% (inactive). Also, the nuclei count in test [2] turned out to be 103%; in test [3], 121%. In addition, the fluorescence slope was -0.595 (inactive) in test [4] and 0.00279 (inactive) in test [6]. Further, the NADPH fluorescence slope in test [5] is -6.1e-05 (inactive).

Consider `CCOc1ccccc1NC(=O)CSc1c(C)n[nH]c1C`, for which the cell count in test [1] is 333. Moreover, the inhibition in test [1] is -2% (inactive); in test [3], -17.1% (inactive); in test [7], 1.91% (inactive); in test [8], 15.3% (inactive). In test [2], the inhibition of aggregation is -21.4% (inactive). For the same compound, the nuclei count in test [2] turned out to be 120%; in test [3], 113%. The fluorescence slope in test [4] is -0.548 (inactive); in test [6] it was 0.00526 (inactive). Besides, the NADPH fluorescence slope in test [5] is -1.7e-05 (inactive).

Regarding `COC(=O)c1[nH]c2cccc(C)c2c1NC(=O)CN1CCCc2ccccc21`, in test [1], the cell count worked out at 279. Besides, the inhibition in test [1] was 6.2% (inactive); in test [3], -47.3% (inactive); in test [7] it was 2.04% (inactive); in test [8] it was 20% (inactive). In test [2], the inhibition of aggregation was 22.8% (inactive). The nuclei count came out at 94% in test [2] and 100% in test [3]. In addition, the values for the fluorescence slope in test [4] and in test [6] were -0.45 (inactive) and 0.00793 (inactive), respectively. In test [5], the NADPH fluorescence slope was 6.4e-05 (inactive).

Take `O=C(Cn1nnc(-c2ccncc2)n1)Nc1ccc2c(c1)CCC2`: in test [1], the cell count stood at 674. Besides, the inhibition is -8.6% (inactive) in test [1], -115% (inactive) in test [3], -0.547% (inactive) in test [7] and -23.3% (inactive) in test [8]. In addition, in test [2], the inhibition of aggregation is 5% (inactive). The figures for the nuclei count in test [2] and in test [3] were 89.1% and 140%, respectively. Further, the fluorescence slope in test [4] was -0.465 (inactive); in test [6] it was 0.00619 (inactive). In addition, the NADPH fluorescence slope in test [5] is -6.3e-05 (inactive).

For the compound `COc1ccc(-c2n[nH]c(C)c2-c2ccc(Cl)cc2)c(O)c1OC`, the cell count in test [1] is 403. Moreover, the inhibition is -9.6% (inactive) in test [1], -45.3% (inactive) in test [3], 20.1% (inactive) in test [7] and 24.5% (inactive) in test [8]. In addition, in test [2], the inhibition of aggregation was -24.2% (inactive). Further, the nuclei count came out at 104% in test [2] and 133% in test [3]. The results for the fluorescence slope in test [4] and in test [6] were -0.529 (inactive) and 0.00338 (inactive), respectively. Besides, the NADPH fluorescence slope in test [5] was -0.00026 (inactive).

For the compound `O=C(Cn1nc(C(F)(F)F)c2c1CCCC2)NCCN1CCOCC1`, in test [1], the cell count was 584. Further, the inhibition in test [1] was -6.8% (inactive); in test [3], -8.6% (inactive); in test [7], 17.5% (inactive); in test [8], 25.2% (inactive). Besides, the inhibition of aggregation in test [2] was -26.7% (inactive). Also, the nuclei count in test [2] stood at 103%; in test [3], 93.4%. Also, the fluorescence slope in test [4] is -0.516 (inactive); in test [6] it was 0.00274 (inactive). The NADPH fluorescence slope in test [5] is -0.00011 (inactive).

`Cc1ccc(S(=O)(=O)N(C)CC(=O)NC2CCCC2)cc1`: in test [1], the cell count is 226. The inhibition in test [1] is 10.1% (inactive); in test [3] it was -98.8% (inactive); in test [7], 10.5% (inactive); in test [8], 29.4% (inactive). In addition, the inhibition of aggregation in test [2] was 1.1% (inactive). The figures for the nuclei count in test [2] and in test [3] were 90.7% and 148%, respectively. In addition, the fluorescence slope in test [4] is -0.453 (inactive); in test [6], 0.00453 (inactive). Besides, the NADPH fluorescence slope in test [5] was -2.6e-05 (inactive).

`CCOC(=O)c1cnn(-c2ncnc3c2cnn3Cc2ccccc2)c1N`: the cell count in test [1] stood at 410. Further, the inhibition in test [1] was -4.6% (inactive); in test [3], -19.2% (inactive); in test [7], 17.2% (inactive); in test [8], 17.4% (inactive). In addition, the inhibition of aggregation in test [2] was 8.7% (inactive). The nuclei count turned out to be 100% in test [2] and 118% in test [3]. For the same compound, the values for the fluorescence slope in test [4] and in test [6] were -0.51 (inactive) and 0.0057 (inactive), respectively. For the same compound, the NADPH fluorescence slope in test [5] is 1.3e-05 (inactive).

With `CC(C)Oc1cccc(-c2cc(C(=O)N3CCN(S(C)(=O)=O)CC3)c3ccccc3n2)c1`, the cell count in test [1] was determined as 638. Further, the inhibition was 11.6% (inactive) in test [1], -49% (inactive) in test [3], -23% (inactive) in test [7] and -35.2% (inactive) in test [8]. In addition, the inhibition of aggregation in test [2] is 11.2% (inactive). The nuclei count in test [2] was found to be 108%; in test [3], 95%. The fluorescence slope in test [4] was -0.454 (inactive); in test [6], 0.00711 (inactive). In addition, the NADPH fluorescence slope in test [5] is 2e-05 (inactive).

As for `O=C(O)CCCNS(=O)(=O)c1ccc(NCc2ccccc2)c(C(=O)O)c1`, the cell count in test [1] was found to be 687. Moreover, the inhibition in test [1] is 6.7% (inactive); in test [3], 7% (inactive); in test [7], 10.5% (inactive); in test [8] it was 10.3% (inactive). In test [2], the inhibition of aggregation is 2.8% (inactive). The results for the nuclei count in test [2] and in test [3] were 87.1% and 91.1%, respectively. In addition, the fluorescence slope in test [4] is -0.343 (inactive); in test [6], 0.00502 (inactive). In addition, the NADPH fluorescence slope in test [5] was -5e-05 (inactive).

Turning to `CCOC(=O)C1=C(C)NC(=O)C(C#N)C1c1ccco1` (centres undefined), in test [1], the cell count is 319. The inhibition in test [1] is -1.2% (inactive); in test [3], -59.3% (inactive); in test [7] it was 15.7% (inactive); in test [8] it was 20.3% (inactive). In test [2], the inhibition of aggregation is 6.1% (inactive). Moreover, the nuclei count in test [2] was determined as 86.2%; in test [3], 127%. Besides, the fluorescence slope in test [4] is -0.39 (inactive); in test [6], 0.00489 (inactive). The NADPH fluorescence slope in test [5] is 3.3e-05 (inactive).
